Source: ChEMBL document CHEMBL1129428 (J Med Chem, 1996)

Experiments:
[1] = tested on: Mus musculus; assay: Anticonvulsant activity after intraperitoneal injection into mice by using MES screen test after 0.5 hr; assay type: functional
[2] = tested on: Mus musculus; assay: Anticonvulsant activity after intraperitoneal injection into mice measured in a maximal electroshock scree (MES) screen; assay type: functional
[3] = tested on: Mus musculus; assay: Anticonvulsant activity after intraperitoneal injection into mice by using scPTZ screen test after 4 hr; assay type: functional
[4] = tested on: Mus musculus; assay: Toxicity after intraperitoneal injection into mice by using toxicity screen test after 0.5 hr; assay type: organism-based; conditions: in vivo, ip
Method in brief: (§1)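 Mice injected intraperitoneally at 30, 100 and 300 mg/kg and examined 0.5 and 4 h afterwards. Each entry is the minimum dose giving activity (MES protection, scPTZ protection, or rotorod failure for neurotoxicity) in half or more of the mice. Activity is called absent if nothing occurs at 300 mg/kg.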

[5] = tested on: Mus musculus; assay: Anticonvulsant activity after intraperitoneal injection into mice by using scPTZ screen after 0.5 hr; assay type: functional
[6] = tested on: Mus musculus; assay: Compound was tested for toxicity after intraperitoneal injection into mice by using toxicity screen test after 4 hr; assay type: organism-based; conditions: in vivo, ip; method in brief: as §1
[7] = tested on: Rattus norvegicus; assay: Compound was tested for anticonvulsant activity after Oral Administration into Rats by using MES screen test after 2h,dose 12.5 mg/kg; number of rats out of four which were protected; assay type: functional
Method in brief: (§2)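 Rats received the compound orally. […] Rats were tested in the MES screen at 0.25, 0.5, 1, 2 and 4 h. Each value is the number of rats protected out of 4. The test followed NINDS procedures.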

[8] = tested on: Rattus norvegicus; assay: Compound was tested for anticonvulsant activity after Oral Administration into Rats by using MES screen test after 0.25h,dose 12.5 mg/kg; No activity was demonstarted; assay type: functional, organism-based; design: dose 12.5 mg/kg; method in brief: as §2
[9] = tested on: Rattus norvegicus; assay: Anticonvulsant activity after oral administration into rats; assay type: functional; design: concentration or dose not given beside the values
[10] = tested on: Rattus norvegicus; assay: Compound was tested for anticonvulsant activity after Oral Administration into Rats by using MES screen test after 1h,dose 12.5 mg/kg; number of rats out of four which were protected; assay type: functional; method in brief: as §2
[11] = tested on: Rattus norvegicus; assay: Compound was tested for anticonvulsant activity after Oral Administration into Rats by using MES screen test after 4h,dose 12.5 mg/kg; number of rats out of four which were protected; assay type: functional; method in brief: as §2
[12] = tested on: Rattus norvegicus; assay: Compound was tested for anticonvulsant activity after Oral Administration into Rats by using MES screen test after 0.5h,dose 12.5 mg/kg; No activity was demonstarted; assay type: functional, organism-based; design: dose 12.5 mg/kg; method in brief: as §2
[13] = tested on: Rattus norvegicus; assay: Compound was tested for anticonvulsant activity after Oral Administration into Rats by using MES screen test after 0.25h,dose 12.5 mg/kg; number of rats out of four which were protected; assay type: functional; method in brief: as §2
[14] = tested on: Rattus norvegicus; assay: Compound was tested for anticonvulsant activity after Oral Administration into Rats by using MES screen test after 1h,dose 50 mg/kg; number of rats out of four which were protected; assay type: functional; method in brief: as §2
[15] = tested on: Rattus norvegicus; assay: Compound was tested for anticonvulsant activity after Oral Administration into Rats by using MES screen test after 0.5h,dose 50 mg/kg; number of rats out of four which were protected; assay type: functional; method in brief: as §2
[16] = tested on: Rattus norvegicus; assay: Compound was tested for anticonvulsant activity after Oral Administration into Rats by using MES screen test after 0.25h,dose 50 mg/kg; number of rats out of four which were protected; assay type: functional; method in brief: as §2
[17] = tested on: Rattus norvegicus; assay: Compound was tested for anticonvulsant activity after Oral Administration into Rats by using MES screen test after 4h,dose 50 mg/kg; number of rats out of four which were protected; assay type: functional; method in brief: as §2
[18] = tested on: Rattus norvegicus; assay: Compound was tested for anticonvulsant activity after Oral Administration into Rats by using MES screen test after 2h,dose 50 mg/kg; number of rats out of four which were protected; assay type: functional; method in brief: as §2

| SMILES | Dose [1] [mg/kg] | Dose [2] [mg/kg] | Dose [3] [mg/kg] | Dose [4] [mg/kg] | Dose [5] [mg/kg] | Dose [6] [mg/kg] | Activity [7] | Activity [8] | Activity [9] | Activity [10] | Activity [11] | Activity [12] | Activity [13] | Activity [14] | Activity [15] | Activity [16] | Activity [17] | Activity [18] |
| --- | --- | --- | --- | --- | --- | --- | --- | --- | --- | --- | --- | --- | --- | --- | --- | --- | --- | --- |
| C/C(=N/NC(N)=O)c1ccccc1Oc1ccc(Cl)cc1 | 300 | 300 | 300 | 300 | 300 | 300 | – | – | – | – | – | – | – | – | – | – | – | – |
| N=C(S)N/N=C/c1ccc(Sc2ccc(F)cc2)cc1 | 100 | 100 | 100 | – | 100 | 100 | 1 | No activity | 1 | 2 | 1 | – | – | – | – | – | – | – |
| NC(=O)N/N=C/c1ccc(Oc2ccc3ccccc3c2)cc1 | 100 | 100 | 300 | – | – | – | 4 | – | – | 3 | 4 | No activity | 1 | – | – | – | – | – |
| Cc1cc(Oc2ccc(/C=N/NC(N)=O)cc2)ccc1Cl | 30 | 30 | – | 300 | 300 | 100 | 4 | – | 4 | 4 | 4 | – | 1 | – | – | – | – | – |
| NC(=O)N/N=C/c1ccc(Oc2ccc(F)cc2Br)cc1 | 100 | 100 | – | 300 | 300 | 300 | – | – | – | – | – | – | – | 4 | 4 | 4 | 4 | 4 |
| O=CN/N=C/c1ccc(Oc2ccc(F)cc2)cc1 | 300 | 300 | 300 | – | – | 300 | – | – | – | – | – | – | – | – | – | – | – | – |
| CCCCCCCCc1ccc(Oc2ccc(/C=N/NC(N)=O)cc2)cc1 | – | 300 | – | – | – | – | – | – | – | – | – | – | – | – | – | – | – | – |
| Cc1cc(Cl)ccc1Oc1ccc(/C=N/NC(N)=O)cc1 | 30 | 30 | 30 | 300 | 30 | 100 | 4 | No activity | 3 | 4 | 4 | – | – | – | – | – | – | – |
| N#Cc1ccc(Oc2ccc(/C=N\NC(N)=O)cc2)cc1 | 30 | 30 | 30 | 300 | 30 | 100 | 4 | – | 4 | 4 | 4 | – | 2 | – | – | – | – | – |
| CCCCCCCOc1ccc(Oc2ccc(/C=N/NC(N)=O)cc2)cc1 | – | – | – | 300 | – | – | – | – | – | – | – | – | – | – | – | – | – | – |
| C/C(=N/NC(N)=O)c1ccccc1Oc1ccccc1 | 300 | – | – | 300 | 300 | – | – | – | – | – | – | – | – | – | – | – | – | – |
| Cc1cc(I)ccc1Oc1ccc(/C=N/NC(N)=O)cc1 | 30 | 30 | – | 300 | – | 100 | 4 | – | 4 | 4 | 4 | – | 2 | – | – | – | – | – |
| Cc1cc(Oc2ccc(/C=N/NC(N)=O)cc2)ccc1F | 30 | 30 | – | 300 | – | – | 4 | – | 4 | 4 | 4 | – | 2 | – | – | – | – | – |
